Reference: ChEMBL document CHEMBL3779860, “A Designed Tryptophan- and Lysine/Arginine-Rich Antimicrobial Peptide with Therapeutic Potential for Clinical Antibiotic-Resistant Candida albicans Vaginitis” (J Med Chem, 2016)

Key:
[1] = test system: Candida albicans; experiment: Antimicrobial activity against antibiotic resistant Candida albicans clinical isolate 08030809 assessed as clone count at MIC after 6 hrs by colony counting assay (reference value: 14536 +/- 2467 CFU); assay type: functional
[2] = test system: Candida albicans; experiment: Antimicrobial activity against antibiotic resistant Candida albicans clinical isolate 08030809 assessed as clone count at 5 times MIC after 1 hr by colony counting assay (reference value: 228 +/- 23 CFU); assay type: functional
[3] = test system: Mus musculus; experiment: Antiinflammatory activity in antibiotic resistant Candida albicans clinical isolate 08030809 induced mouse vaginitis model assessed as reduction in IL-1beta secretion in vaginal tissue administered as intravaginal instillation measured on day 10 by ELISA; assay type: functional, organism-based; conditions: Vagina
Method in brief: (§1)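 Same estradiol-primed mouse model, infected intravaginally with C. albicans 08030809 and treated by intravaginal instillation (20 µL/mouse). Vaginal canals excised on day 10 of treatment and homogenised in 0.9% NaCl. Supernatant taken after 2,000 g for 15 min. TNF-α, IL-6, IL-1β and IL-10 measured by ELISA. Mean ± SE of three independent experiments; unpaired t-test versus vehicle.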

[4] = Hemolytic activity in human RBC after 30 mins; assay type: ADME, cell-based, Erythrocyte
Method in brief: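 Serial dilutions were incubated with human erythrocytes for 30 min at 37°C. Supernatant absorbance was read at 540 nm after centrifugation. Hemolysis is expressed as % of the 1% Triton X-100 lysis value, pooled from three independent experiments. The highest concentration tested was 320 µg/mL.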

[5] = test system: Mus musculus; experiment: Antiinflammatory activity in antibiotic resistant Candida albicans clinical isolate 08030809 induced mouse vaginitis model assessed as reduction in IL-10 secretion in vaginal tissue at 50 ug administered as intravaginal instillation measured on day 10 by ELISA; assay type: functional, Vagina; method in brief: as §1
[6] = test system: Candida albicans; experiment: Antimicrobial activity against antibiotic resistant Candida albicans clinical isolate 08030809 assessed as clone count at 10 times MIC after 3 hrs by colony counting assay (reference value: 3687 +/- 543 CFU); assay type: functional
[7] = test system: Mus musculus; experiment: Antiinflammatory activity in antibiotic resistant Candida albicans clinical isolate 08030809 induced mouse vaginitis model assessed as reduction in IL-10 secretion in vaginal tissue administered as intravaginal instillation measured on day 10 by ELISA; assay type: functional, organism-based; conditions: Vagina; method in brief: as §1
[8] = test system: Candida albicans; experiment: Antimicrobial activity against antibiotic resistant Candida albicans clinical isolate 08030809 in mouse vaginitis model assessed as decrease in colony count in lavage liquid of vagina at 50 ug measured on day 1; assay type: functional

**Q.** For H-VKRWKKWRWKWKKWV-NH2, which Activity [1] is on record?
**A.** Its Activity is 0 CFU.

**Q.** And the Activity [2]?
**A.** The Activity was 0 CFU.

**Q.** And the Activity [3]?
**A.** The Activity was “Dose-dependent effect”.

**Q.** And the HC10 ([4]; erythrocyte, 0.5 h)?
**A.** The HC10 was over 320 µg/mL.

**Q.** What about the HC50 at 0.5 h ([4]; red blood cells) of the same substance?
**A.** The HC50 at 0.5 h was over 320 µg/mL.

**Q.** What about the “inhibition (INH)” value [5] of the same substance?
**A.** Its value is 45%.

**Q.** And the Activity [6]?
**A.** Its Activity is 0 CFU.

**Q.** What about the Activity [7] of the same substance?
**A.** Its Activity is “Dose-dependent effect”.

**Q.** What about the “inhibition (INH)” value [8] of the same substance?
**A.** The value was 28%.
